Key:
[1] = target: Cyclin-dependent kinase 1/cyclin B1 (Homo sapiens, UniProt P06493); assay: Inhibition of CDK1/Cyclin B assessed as phosphorylation of Z-lyte Peptide at […] by FRET assay; type: protein-complex assay
Procedure, shortened: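 Z-lyte FRET kinase assay. Kinase was at 3 nM final with a coumarin/fluorescein-labelled synthetic peptide substrate and ATP. Development-step cleavage of non-phosphorylated peptide disrupts FRET. % phosphorylation was calculated from the coumarin:fluorescein emission ratio, read at 445–520 nm. EC50s were obtained by curve fitting.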

K562 = assay: Cell cycle arrest in human K562 cells assessed as accumulation of cells at G2/M phase after 24 hrs using propidium iodide by flow cytometry; type: functional, cell-based; conditions: K562, 24 h, read-out: IC50
Procedure, shortened: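 2 × 10⁴ K562 cells were exposed to varying compound concentrations for 24 h. Cells were stained with propidium iodide (50 µg/ml) in PBS containing 1% sodium citrate and 0.1% Triton X-100, and 5000 events were collected by flow cytometry. Cycle data were modelled by the Watson method. The minimum arrest concentration was taken where the G2:M peak ratio exceeded 1.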

HCT-116 [2] = assay: Cytotoxicity against human HCT116 cells assessed as growth inhibition at 0.01 to 10 uM after 5 days by MTS assay; type: functional, cell-based; conditions: HCT-116, 120 h
Aurora kinase A = target: T1, Aurora kinase A (Homo sapiens, UniProt O14965); assay: Inhibition of Aurora kinase A assessed as phosphorylation of Lats2 substrate at […] by FRET assay
T1 sequence (O14965 whole entry): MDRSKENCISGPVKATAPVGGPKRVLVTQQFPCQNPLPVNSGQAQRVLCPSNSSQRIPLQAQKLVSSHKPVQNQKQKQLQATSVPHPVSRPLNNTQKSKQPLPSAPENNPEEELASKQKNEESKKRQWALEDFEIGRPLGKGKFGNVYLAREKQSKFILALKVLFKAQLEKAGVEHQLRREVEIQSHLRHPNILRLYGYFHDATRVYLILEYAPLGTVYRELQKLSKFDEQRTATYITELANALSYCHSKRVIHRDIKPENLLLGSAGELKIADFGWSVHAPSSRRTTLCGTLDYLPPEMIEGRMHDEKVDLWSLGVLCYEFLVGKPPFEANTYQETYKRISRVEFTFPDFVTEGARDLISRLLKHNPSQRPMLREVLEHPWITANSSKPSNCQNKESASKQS

[3] = Hepatic blood flow in human liver microsomes assessed as compound remaining at 1.0 uM pre incubated for 5 mins at pH 7.4 by LC/MS/MS analysis; type: ADME, Microsome; conditions: read-out: QH
Procedure, shortened: (§1)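 Liver microsomes at 1 mg/mL protein in 50 mM potassium phosphate, pH 7.4, with 2.5 mM NADPH. Compound was used at 1.0 µM final and pre-incubated 5 min at 37 °C before NADPH started the reaction. Samples were taken at 0, 5 and 30 min, quenched in acetonitrile, and filtered. Results are expressed as %Q_h (hepatic blood flow).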

[4] = Efflux ratio of permeability in human Caco2 cells; type: ADME, cell-based; conditions: Caco-2
Procedure, shortened: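 Caco-2 bidirectional transport, passage 25–50, in HBSS/25 mM HEPES/1% DMSO after a 30 min pre-incubation at 37 °C. Compound was dosed apically (A–B) or basolaterally (B–A) and incubated 2 h at 37 °C with gentle shaking.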

Cytochrome P450 3A4 [5] = target: T2, Cytochrome P450 3A4 (Homo sapiens, UniProt P08684); assay: Inhibition of CYP3A4 using a fluorescent probe 7-benzyloxyquinoline; type: ADME
T2 sequence (P08684 whole entry): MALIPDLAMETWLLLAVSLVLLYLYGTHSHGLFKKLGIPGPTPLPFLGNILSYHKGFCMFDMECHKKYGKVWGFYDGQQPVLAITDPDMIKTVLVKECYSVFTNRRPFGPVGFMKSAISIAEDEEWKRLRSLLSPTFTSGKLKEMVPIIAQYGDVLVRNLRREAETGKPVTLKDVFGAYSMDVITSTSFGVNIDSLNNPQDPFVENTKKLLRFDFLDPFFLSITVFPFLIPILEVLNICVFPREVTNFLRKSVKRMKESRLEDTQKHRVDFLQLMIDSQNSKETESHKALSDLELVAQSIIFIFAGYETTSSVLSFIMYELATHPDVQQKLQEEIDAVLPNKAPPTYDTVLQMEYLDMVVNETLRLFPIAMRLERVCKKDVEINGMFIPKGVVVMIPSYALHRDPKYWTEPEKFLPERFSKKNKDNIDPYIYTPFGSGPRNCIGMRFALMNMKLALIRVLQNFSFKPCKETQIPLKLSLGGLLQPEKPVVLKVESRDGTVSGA

Cytochrome P450 2C19 = Cytochrome P450 2C19 (Homo sapiens, UniProt P33261); assay: Inhibition of CYP2C19; type: ADME
Chain of Cytochrome P450 2C19 (P33261 whole entry): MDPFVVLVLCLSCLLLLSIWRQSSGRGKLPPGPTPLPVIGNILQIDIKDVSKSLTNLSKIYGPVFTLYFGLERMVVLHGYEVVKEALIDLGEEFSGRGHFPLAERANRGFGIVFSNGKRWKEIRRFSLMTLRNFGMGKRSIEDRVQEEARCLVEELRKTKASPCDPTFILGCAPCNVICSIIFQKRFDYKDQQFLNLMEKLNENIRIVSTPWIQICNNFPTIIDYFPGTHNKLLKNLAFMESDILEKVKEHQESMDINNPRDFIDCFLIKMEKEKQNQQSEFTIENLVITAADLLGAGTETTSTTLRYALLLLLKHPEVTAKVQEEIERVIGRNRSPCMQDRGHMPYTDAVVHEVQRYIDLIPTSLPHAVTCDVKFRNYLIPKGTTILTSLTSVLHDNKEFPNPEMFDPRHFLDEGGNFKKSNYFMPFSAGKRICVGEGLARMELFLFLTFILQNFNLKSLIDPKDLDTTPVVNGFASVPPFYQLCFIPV

hERG (KCNH2) = hERG (KCNH2) (Homo sapiens, UniProt Q12809); assay: Inhibition of human ERG up to 10 uM by patch clamp method
Chain of hERG (KCNH2) (Q12809 whole entry): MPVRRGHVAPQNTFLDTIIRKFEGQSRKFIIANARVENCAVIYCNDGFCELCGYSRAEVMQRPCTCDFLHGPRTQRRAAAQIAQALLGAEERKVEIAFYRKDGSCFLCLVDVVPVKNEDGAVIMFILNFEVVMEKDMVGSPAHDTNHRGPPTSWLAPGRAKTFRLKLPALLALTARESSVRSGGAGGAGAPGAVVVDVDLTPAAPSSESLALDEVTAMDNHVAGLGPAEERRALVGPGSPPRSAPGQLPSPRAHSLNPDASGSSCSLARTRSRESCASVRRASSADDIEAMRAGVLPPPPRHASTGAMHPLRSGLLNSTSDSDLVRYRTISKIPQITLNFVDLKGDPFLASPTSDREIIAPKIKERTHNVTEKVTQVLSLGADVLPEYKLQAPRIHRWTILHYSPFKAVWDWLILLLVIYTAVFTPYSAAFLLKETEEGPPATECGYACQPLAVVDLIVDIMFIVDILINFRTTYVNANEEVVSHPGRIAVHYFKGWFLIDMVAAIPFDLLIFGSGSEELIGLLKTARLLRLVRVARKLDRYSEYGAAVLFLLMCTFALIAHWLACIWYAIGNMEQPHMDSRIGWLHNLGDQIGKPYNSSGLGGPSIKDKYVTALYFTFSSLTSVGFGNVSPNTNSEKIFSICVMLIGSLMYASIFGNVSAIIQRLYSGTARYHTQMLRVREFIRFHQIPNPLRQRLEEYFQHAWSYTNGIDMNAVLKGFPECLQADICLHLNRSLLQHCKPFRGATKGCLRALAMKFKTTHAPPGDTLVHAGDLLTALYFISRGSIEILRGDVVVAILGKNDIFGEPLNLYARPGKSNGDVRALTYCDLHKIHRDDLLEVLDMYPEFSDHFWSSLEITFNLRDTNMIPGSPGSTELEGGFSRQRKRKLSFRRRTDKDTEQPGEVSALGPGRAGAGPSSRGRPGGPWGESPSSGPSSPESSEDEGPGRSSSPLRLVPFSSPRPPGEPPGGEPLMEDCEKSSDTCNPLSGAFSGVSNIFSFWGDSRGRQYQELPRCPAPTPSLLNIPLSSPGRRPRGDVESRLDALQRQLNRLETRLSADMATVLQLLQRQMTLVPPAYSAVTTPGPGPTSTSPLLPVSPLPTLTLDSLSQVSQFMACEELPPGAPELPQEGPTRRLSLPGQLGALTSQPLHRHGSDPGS

[6] = Hepatic blood flow in rat liver microsomes assessed as compound remaining at 1.0 uM pre incubated for 5 mins at pH 7.4 by LC/MS/MS analysis; type: ADME, Microsome; conditions: read-out: QH; procedure, shortened: as §1
[7] = Hepatic blood flow in mouse liver microsomes assessed as compound remaining at 1.0 uM pre incubated for 5 mins at pH 7.4 by LC/MS/MS analysis; type: ADME, Microsome; conditions: read-out: QH; procedure, shortened: as §1
Cytochrome P450 1A2 = target: T3, Cytochrome P450 1A2 (Homo sapiens, UniProt P05177); assay: Inhibition of CYP1A2; type: ADME
T3 sequence (P05177 whole entry): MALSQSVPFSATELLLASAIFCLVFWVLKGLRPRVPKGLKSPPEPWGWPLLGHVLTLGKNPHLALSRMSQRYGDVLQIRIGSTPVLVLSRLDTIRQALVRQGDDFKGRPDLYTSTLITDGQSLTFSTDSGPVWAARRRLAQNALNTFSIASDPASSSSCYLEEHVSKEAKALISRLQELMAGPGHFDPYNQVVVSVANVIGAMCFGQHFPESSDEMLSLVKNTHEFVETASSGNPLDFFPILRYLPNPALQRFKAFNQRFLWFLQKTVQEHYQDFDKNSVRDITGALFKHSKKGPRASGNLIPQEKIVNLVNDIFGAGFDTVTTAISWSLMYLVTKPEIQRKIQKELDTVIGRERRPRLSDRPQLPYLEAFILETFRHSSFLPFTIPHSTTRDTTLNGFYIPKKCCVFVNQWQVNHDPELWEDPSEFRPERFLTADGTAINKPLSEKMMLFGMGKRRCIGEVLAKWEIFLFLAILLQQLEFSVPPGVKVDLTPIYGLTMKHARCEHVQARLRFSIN

[8] = Apparent permeability from apical to basolateral side of the human Caco2 cells after 2 hrs; type: ADME, cell-based; conditions: Caco-2
Procedure, shortened: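 Caco-2 cells, passage 25–50, were grown on transwell inserts. They were washed and pre-incubated 30 min at 37 °C in HBSS with 25 mM HEPES and 1% DMSO. Compound was added to the apical chamber and apical-to-basolateral transport was measured after 2 h at 37 °C with gentle shaking.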

Cytochrome P450 2C9 = Cytochrome P450 2C9 (Homo sapiens, UniProt P11712); assay: Inhibition of CYP2C9 using a fluorescent probe 7-methoxy-4-trifluoromethylcoumarin; type: ADME
Chain of Cytochrome P450 2C9 (P11712 whole entry): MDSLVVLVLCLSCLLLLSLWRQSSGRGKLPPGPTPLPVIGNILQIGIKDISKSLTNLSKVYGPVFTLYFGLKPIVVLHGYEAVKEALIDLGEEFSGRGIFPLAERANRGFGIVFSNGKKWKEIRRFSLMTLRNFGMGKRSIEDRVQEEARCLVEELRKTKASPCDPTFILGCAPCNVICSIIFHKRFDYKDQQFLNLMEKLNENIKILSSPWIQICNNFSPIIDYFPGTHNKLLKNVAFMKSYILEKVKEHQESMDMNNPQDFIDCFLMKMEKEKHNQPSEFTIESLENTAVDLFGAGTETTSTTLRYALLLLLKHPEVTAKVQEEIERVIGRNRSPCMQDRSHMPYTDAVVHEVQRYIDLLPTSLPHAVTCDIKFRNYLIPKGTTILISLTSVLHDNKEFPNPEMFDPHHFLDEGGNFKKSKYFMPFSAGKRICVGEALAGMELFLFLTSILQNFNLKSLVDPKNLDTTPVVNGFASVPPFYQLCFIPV
Procedure, shortened: (§2)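 Fluorescent-probe CYP inhibition assay. Probes: 7-methoxy-4-trifluoromethylcoumarin for 2C9; 3-[2-(N,N-diethyl-N-methylamino)ethyl]-7-methoxy-4-methylcoumarin for 2D6.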

Cytochrome P450 3A4 [9] = target: T2, Cytochrome P450 3A4; assay: Inhibition of CYP3A4 using a fluorescent probe 7-benzyloxy-4(trifluoromethyl)-coumarin; type: ADME
Cytochrome P450 2D6 = Cytochrome P450 2D6 (Homo sapiens, UniProt P10635); assay: Inhibition of CYP2D6 using a fluorescent probe 3-[2-(N,N-diethyl-N-methylamino)ethyl]-7-methoxy-4methylcoumarin; type: ADME; procedure, shortened: as §2
Chain of Cytochrome P450 2D6 (P10635 whole entry): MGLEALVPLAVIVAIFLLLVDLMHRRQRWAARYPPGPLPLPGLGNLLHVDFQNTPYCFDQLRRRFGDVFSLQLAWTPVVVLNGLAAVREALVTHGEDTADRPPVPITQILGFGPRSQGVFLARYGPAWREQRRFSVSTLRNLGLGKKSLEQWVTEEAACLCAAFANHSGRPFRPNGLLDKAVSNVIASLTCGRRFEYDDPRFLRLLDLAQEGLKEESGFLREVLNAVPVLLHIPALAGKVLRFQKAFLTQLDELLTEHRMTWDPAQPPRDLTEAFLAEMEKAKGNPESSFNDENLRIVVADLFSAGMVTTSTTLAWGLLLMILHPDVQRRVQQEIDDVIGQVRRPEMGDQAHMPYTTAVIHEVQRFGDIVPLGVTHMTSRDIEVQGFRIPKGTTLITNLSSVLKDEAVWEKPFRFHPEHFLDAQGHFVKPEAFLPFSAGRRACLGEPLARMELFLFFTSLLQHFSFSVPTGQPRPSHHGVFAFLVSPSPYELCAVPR

Mus musculus = assay: Toxicity in nu/nu mouse xenografted with human HCT116 cells assessed as change in body weight at 15 to 30 mg/kg, […]; type: organism-based, HCT-116; parameters: dose 15-30 mg/kg, route intraperitoneal; conditions: in vivo, ip, 504 h
HCT-116 [10] = assay: Antitumor activity against human HCT116 cells xenografted in nu/nu mouse assessed as tumor growth inhibition at 15 to 30 mg/kg, ip for 21 days relative to control; type: functional; conditions: dose mg/kg 15-30, route intraperitoneal

Chain of Cyclin-dependent kinase 1/cyclin B1 (P06493 whole entry): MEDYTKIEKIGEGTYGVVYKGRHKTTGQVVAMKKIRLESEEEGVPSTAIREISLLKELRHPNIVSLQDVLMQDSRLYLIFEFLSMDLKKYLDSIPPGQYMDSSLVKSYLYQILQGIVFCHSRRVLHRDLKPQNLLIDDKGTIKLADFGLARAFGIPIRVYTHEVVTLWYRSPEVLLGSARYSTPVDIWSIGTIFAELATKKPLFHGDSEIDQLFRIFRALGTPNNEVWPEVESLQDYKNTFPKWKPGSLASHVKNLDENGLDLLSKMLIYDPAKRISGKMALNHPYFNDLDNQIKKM
Chain of Cyclin-dependent kinase 1/cyclin B1 (P14635 whole entry, further chain): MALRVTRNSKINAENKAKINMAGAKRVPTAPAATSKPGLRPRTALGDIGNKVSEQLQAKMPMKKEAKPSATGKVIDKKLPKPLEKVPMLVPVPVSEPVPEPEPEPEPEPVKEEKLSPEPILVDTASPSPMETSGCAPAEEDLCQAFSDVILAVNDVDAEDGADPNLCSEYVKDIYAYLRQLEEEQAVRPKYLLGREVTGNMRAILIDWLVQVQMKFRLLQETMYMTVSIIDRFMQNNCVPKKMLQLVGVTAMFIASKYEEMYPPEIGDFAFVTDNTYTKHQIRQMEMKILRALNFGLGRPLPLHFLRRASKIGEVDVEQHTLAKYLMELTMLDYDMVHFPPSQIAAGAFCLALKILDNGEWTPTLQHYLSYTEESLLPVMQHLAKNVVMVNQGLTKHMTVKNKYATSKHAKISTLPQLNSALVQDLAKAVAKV

| SMILES | IC50 [1] | IC50 (Aurora kinase A) | Minimum G2/M arrest concentration (K562) | IC50 (HCT-116 [2]) | further results |
| --- | --- | --- | --- | --- | --- |
| CN(C)CCN(c1ccc(Nc2ncc3cnn(C4CCCCCC4)c3n2)cn1)S(C)(=O)=O | 0.01 µM | 0.26 µM | 300 nM | 0.22 µM |  |
| CS(=O)(=O)N(c1ccc(Nc2ncc3cnn(C4CCCCCC4)c3n2)nc1)S(C)(=O)=O | > 10 µM | > 10 µM | > 3000 nM |  |  |
| CS(=O)(=O)Nc1ccc(Nc2ncc3cnn(C4CCCCCC4)c3n2)cn1 | 0.007 µM |  | 300 nM | 0.21 µM | hepatic extraction ratio at 5 min, 1 µM [3]: 0.39; efflux ratio [4]: 1.5; IC50 (Cytochrome P450 3A4 [5]): > 10 µM; IC50 (Cytochrome P450 2C19): > 10 µM; inhibition at up to 10 uM (hERG (KCNH2)): 6.5%; hepatic extraction ratio at 5 min, 1 µM [6]: 0.3; hepatic extraction ratio at 5 min, 1 µM [7]: 0.33; IC50 (Cytochrome P450 1A2): > 10 µM; Papp A→B at 2 h [8]: 201 nm/s; IC50 (Cytochrome P450 2C9): > 10 µM; IC50 (Cytochrome P450 3A4 [9]): > 10 µM; IC50 (Cytochrome P450 2D6): > 10 µM |
| CS(=O)(=O)N(CCCN1CCOCC1)c1ccc(Nc2ncc3cnn(C4CCCCCC4)c3n2)cc1 | 0.005 µM |  | 100 nM | 0.17 µM |  |
| CS(=O)(=O)N(CCN)c1ccc(Nc2ncc3cnn(C4CCCCCC4)c3n2)cc1 | 0.005 µM | 0.02 µM | 100 nM | 0.06 µM |  |
| CS(=O)(=O)N(Cc1ccncc1)c1ccc(Nc2ncc3cnn(C4CCCCCC4)c3n2)cn1 | 0.013 µM | 0.095 µM | 300 nM | 0.32 µM |  |
| CC(C)N(c1ccc(Nc2ncc3cnn(C4CCCCCC4)c3n2)cc1)S(C)(=O)=O | 0.09 µM | 0.005 µM | 300 nM | 0.24 µM |  |
| CS(=O)(=O)N(CCN1CCOCC1)c1ccc(Nc2ncc3cnn(C4CCCCCC4)c3n2)cn1 | 0.031 µM | 0.15 µM | 2000 nM | 0.5 µM |  |
| CS(=O)(=O)N(CCN)c1ccc(Nc2ncc3cnn(C4CCCCCC4)c3n2)cn1 | 0.003 µM |  | 300 nM | 0.119 µM |  |
| CS(=O)(=O)N(CCN1CCOCC1)c1ccc(Nc2ncc3cnn(C4CCCCCC4)c3n2)cc1 | 0.023 µM | 0.014 µM | 100 nM | 0.16 µM | hepatic extraction ratio at 5 min, 1 µM [3]: 0.95; Activity (Mus musculus): Non-toxic; efflux ratio [4]: 1.1; IC50 (Cytochrome P450 3A4 [5]): 0.04 µM; IC50 (Cytochrome P450 2C19): 0.03 µM; inhibition at up to 10 uM (hERG (KCNH2)): 40%; hepatic extraction ratio at 5 min, 1 µM [6]: 0.94; hepatic extraction ratio at 5 min, 1 µM [7]: 0.96; IC50 (Cytochrome P450 1A2): > 10 µM; Papp A→B at 2 h [8]: 265 nm/s; growth inhibition (GI) (HCT-116 [10]): 50%; IC50 (Cytochrome P450 2C9): 0.001 µM; IC50 (Cytochrome P450 3A4 [9]): 0.04 µM; IC50 (Cytochrome P450 2D6): > 10 µM |
| CS(=O)(=O)N(CCO)c1ccc(Nc2ncc3cnn(C4CCCCCC4)c3n2)cc1 | 0.005 µM | 0.013 µM | 30 nM | 0.077 µM |  |

More lines, main results first:

| IC50 [1] | IC50 (Aurora kinase A) | SMILES | Minimum G2/M arrest concentration (K562) | IC50 (HCT-116 [2]) | further results |
| --- | --- | --- | --- | --- | --- |
| 0.01 µM | 0.35 µM | CS(=O)(=O)N(CCN1CCCC1)c1ccc(Nc2ncc3cnn(C4CCCCCC4)c3n2)cn1 | 1000 nM | 0.125 µM |  |
| 0.004 µM | 0.11 µM | CS(=O)(=O)N(CCO)c1ccc(Nc2ncc3cnn(C4CCCCCC4)c3n2)cn1 | 300 nM | 0.145 µM |  |
| 0.023 µM | 0.03 µM | CS(=O)(=O)N(Cc1ccncc1)c1ccc(Nc2ncc3cnn(C4CCCCCC4)c3n2)cc1 | 300 nM | 0.25 µM |  |
| 0.006 µM | 0.006 µM | CS(=O)(=O)N(CCCO)c1ccc(Nc2ncc3cnn(C4CCCCCC4)c3n2)cc1 | 100 nM | 0.078 µM |  |
| 0.006 µM | 0.009 µM | CS(=O)(=O)N(CCCN1CCCCC1)c1ccc(Nc2ncc3cnn(C4CCCCCC4)c3n2)cc1 | 100 nM | 0.092 µM |  |
